Compound activity as filed in PubChem.
UBC13 inh: inhibitors of human UBC13 polyubiquitin chain formation; inhibition, % at 20 µM; 330,000 tested, 0.47% active; P61088; TR-FRET; in the data active means inhibition above about 45%, passing the limit was not always enough
SENP6 inh: inhibitors of human SENP6 protease; AID 2599; Recombinant SENP6 catalytic domain, aminoluciferin luminescence; inhibition, % at 10 µM; 330,000 tested, 1.8% active;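 active means inhibition above about 50% at the single tested dose, limit read from the data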;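 further: plate controls were DMSO wells with enzyme for no effect and DMSO wells lacking enzyme for full effect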
SENP8 block-1: SENP8 (human) protease inhibition; inhibition, % at 20 µM; recombinant SENP8, Nedd8 substrate fluorescence; 360,000 tested, 0.64% active; Q96LD8; in the data active means inhibition mostly above about 40%, no sharp cut-off; inactive means mostly below about 27%
Target sequence (Q96LD8 whole entry, looked up): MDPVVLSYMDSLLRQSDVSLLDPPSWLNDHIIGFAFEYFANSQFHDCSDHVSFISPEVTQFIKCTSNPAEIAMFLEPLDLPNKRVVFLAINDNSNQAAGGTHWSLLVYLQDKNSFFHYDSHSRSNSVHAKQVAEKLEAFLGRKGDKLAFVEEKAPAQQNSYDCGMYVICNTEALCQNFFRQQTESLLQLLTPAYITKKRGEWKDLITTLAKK
SENP8 block-2: SENP8 protease inhibition. Q96LD8. purified SENP8, Z-RLRGG-aminoluciferin cleavage, luminescence. inhibition, % at 10 µM. 330,000 tested, 1.2% active; in the data active means inhibition above about 50%
Apaf1 inhib: inhibitors of human Apaf-1 apoptosome; AID 489030; reconstituted apoptosome caspase-3 activity, DEVD-Rh110 fluorescence; inhibition, % at 20 µM; O14727; 330,000 tested, 0.71% active; active means inhibition of at least 40% at 20 µM;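 further: plate controls were DMSO wells for no effect and DEVD-CHO caspase inhibitor wells for full effect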
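Assay system – apoptosome proteins · Medium – Hepes buffer, pH 7.5 · Also added – cytochrome c with DEVD-Rh110 · Timing – 30 min compound preincubation, 50 min activation, room temperature · Detection – Rh110 fluorescence, excitation 480 nm, emission 540 nm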
SENP7 block: SENP7 protease inhibition | Q9BQF6 | AID 434973 | recombinant SENP7, Z-RLRGG-aminoluciferin luminescence, 40 min | inhibition, % at 5 µM | 330,000 tested, 1.5% active;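 active means inhibition above about 50% at the single test dose, limit read from the data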;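 further: plate controls were DMSO with enzyme for no effect and no enzyme buffer wells for full effect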
Target sequence (Q9BQF6 706-1050 limits assumed): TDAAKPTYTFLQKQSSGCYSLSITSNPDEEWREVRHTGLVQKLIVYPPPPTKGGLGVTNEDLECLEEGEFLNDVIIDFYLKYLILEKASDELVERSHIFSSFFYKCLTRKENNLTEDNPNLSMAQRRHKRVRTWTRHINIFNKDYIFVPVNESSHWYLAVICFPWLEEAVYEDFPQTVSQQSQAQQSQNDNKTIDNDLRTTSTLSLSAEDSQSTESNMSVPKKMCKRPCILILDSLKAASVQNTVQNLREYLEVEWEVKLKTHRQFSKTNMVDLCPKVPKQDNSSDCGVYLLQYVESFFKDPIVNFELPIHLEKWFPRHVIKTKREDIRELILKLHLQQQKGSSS
SENP8 inh conf: confirmation of human SENP8 protease inhibitors; shares compounds with SENP8 block-1; purified SENP8, Nedd8-AMC/pro-Nedd8 cleavage fluorescence, 30 min; inhibition, % at 25 µM; 1,400 tested, 15% active; AID 624319; in the data active means inhibition mostly above about 39%, no sharp cut-off; inactive means mostly below about 34%
Starred values were filed as active, the others as inactive; . = not tested or not shown; ! = a repeat was not active. In the library only some 3% were active in any assay of this set; here they are far more common.

SMILES	UBC13 inh	SENP6 inh	SENP8 block-1	SENP8 block-2	Apaf1 inhib	SENP7 block	SENP8 inh conf
CN=c1scc(C)n1/N=C/c1cc(Br)c(O)c(Br)c1	-2.6	-5.2	-97.8	-4.9	-6.0	-1.9	.
Clc1ccc(COn2c(-c3ccccc3)nc3ccccc32)cc1	11.3	10.3	-6.1	1.5	14.1	1.3	.
O=C(CCN1CCC(c2cccs2)=N1)c1cccs1	-10.3	-1.5	-174.1	-14.6	4.5	-1.0	.
Cc1ccc(NC(=O)O/N=C/c2ccc(F)cc2)cc1	-7.9	5.8	8.9	1.6	0.7	2.0	.
NNc1nnc2c3cc(F)ccc3n(Cc3ccccc3)c2n1	-12.4	11.2	37.2*	-4.3	11.2	-10.0	14.4
O=C(COC(=O)/C=C/c1ccc(F)cc1)NC1CCS(=O)(=O)C1 (centres undefined)	-5.3	-3.4	-7.5	-6.1	4.3	-4.0	.
Cc1ccc(OCCCC(=O)N(C)CC(=O)Nc2ccccc2Br)cc1	1.8	1.6	37.2*	-1.1	19.5	10.5	-5.1
O=C(COC(=O)/C=C/c1ccc(C(F)(F)F)cc1)NCC1CCCO1 (centres undefined)	-5.7	-4.9	10.1	-6.7	-4.7	-3.3	.
C[C@@H]1CN([C@H](C)CO)C(=O)CCCn2cc(nn2)CO[C@H]1CN(C)C(=O)Nc1ccccc1	.	.	0.1	.	.	.	.
CSc1cccc(NC(=O)C2CC(=O)N(c3ccc4c(c3)OCCO4)C2)c1 (centres undefined)	.	.	15.9	.	.	.	.
O=[N+]([O-])c1cc([N+](=O)[O-])c(N2CCCCCC2)cc1NCCO	3.4	1.9	31.8	-1.3	-14.5	12.1	.
CCN(CC(=O)Nc1cc(Cl)ccc1C)C(=O)CCc1nc2ccccc2c(=O)[nH]1	6.3	-5.2	4.7	-8.0	-0.6	-2.9	.
O=C(O)C(Cc1ccccc1)N1C(=O)c2cccc3cccc(c23)C1=O (centres undefined)	-9.4	2.0	-21.5	5.2	4.9	0.5	.
[O-]C1=N/[N+](=C/c2ccccc2Cl)CC1	-0.1	-10.5	50.2*	-8.4	-8.3	-6.2	34.1
CC(=O)c1c(O)cc(O)c(C(C)=O)c1O	-17.2	0.8	44.6*	-2.4	6.5	2.5	19.8
CCN(CC)CCCNC(=O)c1cc2c(=O)n(CC)c3ccccc3c2s1	42.3	17.0	-269.7	6.1	5.6	9.3	.
NC(=O)c1ccc(N=Cc2ccc([N+](=O)[O-])s2)cc1	.	.	60.5*	.	.	.	95.0*
COc1ccc2c3c1OC1CC(O)C=CC31CCN(C)C2 (centres undefined)	2.7	-6.3	42.0*!	-8.4	-12.7	-4.0	7.8
CN1c2ccccc2N(C)C1(C)c1cccc2ccccc12	-40.5	19.6	-273.2	1.4	19.3	5.8	.
COc1ccccc1NC(=O)NCC(c1ccco1)N1CCCCC1 (centres undefined)	2.4	-2.5	7.9	5.1	-1.9	6.0	.
CCOc1ccc(C(C(=O)NC(C)(C)C)N(CCOC)C(=O)CCC(=O)Nc2nccs2)cc1 (centres undefined)	-10.5	-13.1	6.5	4.6	6.1	1.4	.
Cc1ccc(C(=O)c2coc3cc([N+](=O)[O-])c(O)c([N+](=O)[O-])c23)cc1	-79.1	8.7	46.8*	-11.9	19.1	1.4	22.9
COc1ccccc1N(CC(=O)NC1CCCC1)C(=O)c1csnn1	5.2	2.8	44.7*	1.8	-2.2	-0.5	3.1
S=C(NNc1cccc(Cl)c1)NC1CCCCC1	11.6	0.1	49.0*	-4.9	-1.9	-7.3	20.8
Cn1c(=O)c(Nc2ccc(O)cc2)c2c3c(cccc31)C(=O)c1ccccc1-2	-133.9	0.7	45.2*	-9.1	6.4	5.8	15.0
SMILES	UBC13 inh	SENP6 inh	SENP8 block-1	SENP8 block-2	Apaf1 inhib	SENP7 block	SENP8 inh conf
CNc1cccccc1=S	-13.8	3.1	62.1*	5.3	28.7	6.7	10.1
CCOc1cccc(-c2nn(-c3ccccc3)cc2/C=C(/C#N)C(=O)NCCCn2ccnc2)c1	14.2	-12.0	-122.7	2.3	26.1	6.1	.
COc1ccc(NC(=O)c2ccc(-c3ccc([N+](=O)[O-])cc3)o2)cc1	-14.4	-17.9	17.4	-4.1	-5.7	-8.5	.
CCN(CC)C(=O)Cc1ccccc1	2.1	-22.3	42.4*	0.2	-11.6	-6.3	13.5
O=C(N/N=C/c1ccc(F)cc1)c1cc(-c2ccc3c(c2)OCO3)n[nH]1	1.6	-1.3	9.5	-2.3	-22.2	1.5	.
Cc1ccc(C2(c3ccccc3)NC(=O)N(CC(=O)NC3CCCCC3)C2=O)cc1C (centres undefined)	4.5	-4.9	4.4	-10.6	16.4	5.5	.
CCN(CCNCC(O)COc1ccccc1C(C)C)c1cccc(C)c1 (centres undefined)	31.6	22.9	23.5	1.2	32.7	1.9	.
COc1cc(NC(=O)CCn2c(=S)oc3ccccc32)cc(OC)c1OC	2.6	16.0	22.9	10.5	1.8	5.1	.
Cc1cc(=O)[nH]c(-n2[nH]c(C)cc2=O)n1	-2.9	-1.7	24.9	-0.8	-2.3	2.0	.
COC(=O)CCCC1=CC2=CC(=O)C(C)(OC(=O)c3cccs3)C(=O)C2=CN1CCCCO (centres undefined)	-70.3	14.8	52.8*	6.7	38.5	2.2	55.5*
CCOC1=C2CN(S(=O)(=O)c3ccc(C)cc3)C(c3ccccc3)CC2N(S(=O)(=O)c2ccccc2Cl)C(c2ccccc2)C1 (centres undefined)	.	.	15.2	.	.	.	.
COc1cc(NCCCCCCN)c2ncccc2c1OC	.	.	72.4*	.	.	.	96.3*
CC(=O)Nc1ccc(C(=O)O)cc1	-1.8	-12.7	46.0*	11.4	-11.5	-0.6	5.3
O=C(Nc1cccnc1)c1ccc(CN2CCc3ccccc3C2)cc1	-5.1	-14.1	50.8*	-8.9	7.4	-3.8	34.2
COCc1cc([C@@H]2C[C@H]3CN(c4ccccc4)C(=O)[C@]34CCCN24)ccc1OC	-6.1	5.0	42.1*	-0.5	8.7	-3.3	13.0
Cc1ccc(Sc2cc(NCCCO)c([N+](=O)[O-])c3nonc23)cc1	-29.3	37.5	43.9*	5.4	8.3	5.5	48.1*
C1CCN(c2nc3nonc3nc2NCC2CCOCC2)CC1	-7.8	13.9	43.5*	6.3	-23.8	8.5	22.5
N#C/C(=C\c1ccc(O)c([N+](=O)[O-])c1)c1nc2ccccc2s1	.	.	54.2*	.	.	.	42.3*
CC(C)[C@H]1C(=O)Nc2ccccc2N1C(=O)N[C@@H](Cc1ccccc1)C(=O)N[C@@H](C(=O)O)c1ccccc1	0.6	-5.3	43.6*	1.3	5.0	4.5	12.0
Cc1ccc(/C=C/C(=O)c2ccc(O)cc2)cc1	-15.1	85.8*	41.5*	62.8*	-2.2	59.3*	1.2
O=C(c1ccccc1)c1ccc2c(c1)OCCOCCOCCO2	3.8	-13.6	10.5	-6.7	3.9	6.7	.
COc1cccc(-c2cc(C(=O)N3CCc4ccccc4C3)no2)c1	3.8	35.0	58.1*	2.6	30.4	7.5	78.0*
CC(=O)NCC(=O)N[C@@H](CC(=O)OCc1ccccc1)C(=O)OCc1ccccc1	1.2	-11.1	43.8*	-1.9	-7.1	1.5	22.3
